Consider ten compounds from ChEMBL document CHEMBL1137141, “Synthesis of new coumarin 3-(N-aryl) sulfonamides and their anticancer activity” (2004).

What all share (assay type): functional
One experiment has as its system NCI-H157. As to the kind of experiment: Concentration required to inhibit growth of H157 cells by 50% after 96h of treatment. As to conditions: Homo sapiens, NCI-H157, 96 h. An outline of the steps:
(§1)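 Cells (1 × 10⁵) were plated in 6-well dishes. Test agents were added 24 h later at five concentrations over a 2-log span (1–100 µM) and left on continuously for 96 h. Viable cells were counted by trypan blue exclusion on a hemacytometer and expressed as a percentage of DMSO-treated wells. GI50 was read from dose–response curves of % cells versus concentration.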

The subject of the next experiment is K562. As to the kind of experiment: Concentration required to inhibit growth of K562 cells by 50% after 96h of treatment. As to conditions: Homo sapiens, K562, 96 h. An outline of the steps:
as §1

The test system of another experiment is BT-20. As to the kind of experiment: Concentration required to inhibit growth of BT20 cells by 50% after 96h of treatment. To be noted: Homo sapiens, BT-20, 96 h. An outline of the steps:
as §1

Another experiment concerns DLD-1. In words: Concentration required to inhibit growth of DLD-1 cells by 50% after 96h of treatment. As to conditions: Homo sapiens, DLD-1, 96 h. An outline of the steps:
as §1

In the next experiment the test system is DU-145. As to the kind of experiment: Concentration required to inhibit growth of DU145 cells by 50% after 96h of treatment. To be noted: Homo sapiens, DU-145, 96 h. An outline of the steps: as §1

SMILES strings stand for the structures.

Take `COc1ccc(NS(=O)(=O)c2cc3cccc(Br)c3oc2=O)cc1`: the GI50 (as a rule, the concentration at which growth is held to half of that of the control) with NCI-H157 was 18 µM; with K562, 14 µM; with BT-20, 16 µM; in the experiment with DLD-1, 20 µM; in the experiment on DU-145, 15 µM.
Turning to `CCOc1cccc2cc(S(=O)(=O)Nc3ccc(F)c(N)c3)c(=O)oc12`, the GI50 came to 72 µM in the experiment with NCI-H157; 42 µM in the experiment with K562; 54 µM in the experiment with BT-20; 80 µM in the experiment with DLD-1; 48 µM with DU-145.
In the case of `COc1ccc(NS(=O)(=O)c2cc3cc(Cl)ccc3oc2=O)cc1O`, the GI50 was determined as 76 µM in the experiment on NCI-H157; 51 µM with K562; 65 µM with BT-20; 82 µM with DLD-1; 42 µM in the experiment with DU-145.
In the same order, the values of `COc1ccc2oc(=O)c(S(=O)(=O)Nc3ccc(Br)cc3)cc2c1` are 32 µM, 27 µM, 18 µM, 38 µM and 25 µM.
As to `O=c1oc2c(Br)cccc2cc1S(=O)(=O)Nc1ccc(Br)cc1`, the GI50 in the experiment with NCI-H157 is 15 µM; in the experiment with K562 it was 16 µM; in the experiment with BT-20 it was 12 µM; in the experiment on DLD-1 it was 14 µM; in the experiment on DU-145 it was 12 µM.
With `COc1ccc(NS(=O)(=O)c2cc3cc(Cl)ccc3oc2=O)cc1`, the GI50 with NCI-H157 stood at 28 µM; with K562 it was 23 µM; with BT-20, 27 µM; in the experiment with DLD-1, 32 µM; in the experiment with DU-145, 22 µM.
In the same order, the values of `CCOc1cccc2cc(S(=O)(=O)Nc3ccc(Br)cc3)c(=O)oc12` are 74 µM, 58 µM, 64 µM, 85 µM and 52 µM.
The matching figures for `COc1ccc2oc(=O)c(S(=O)(=O)Nc3ccc(F)c(N)c3)cc2c1`: 78 µM, 44 µM, 68 µM, 92 µM and 56 µM.
In the case of `O=c1oc2c(Cl)cccc2cc1S(=O)(=O)Nc1ccc(Br)cc1`, the GI50 in the experiment on NCI-H157 is 16 µM; in the experiment on K562, 11 µM; with BT-20 it was 17 µM; in the experiment with DLD-1, 18 µM; in the experiment on DU-145, 14 µM.
In the case of `CCOc1cccc2cc(S(=O)(=O)Nc3ccc(OC)cc3)c(=O)oc12`, the GI50 with NCI-H157 was 74 µM; in the experiment with K562 it was 48 µM; with BT-20, 52 µM; in the experiment on DLD-1, 78 µM; in the experiment on DU-145, 57 µM.
